Measured values collected from several papers.
Lines come from different studies, so protocols differ.
Target: Cyclin-dependent kinase 3 (CDK3, Homo sapiens, UniProt Q00526)

C[C@@H]1CN(c2ccc3ncc(-c4ccc5[nH]nc(C6CC6)c5c4)n3n2)C[C@H](C)O1 gave a remaining binding of 100% (binding; competition with immobilised ligand; 50 nM).
The remaining binding of COc1cnc(Nc2cccc(S(N)(=O)=O)c2)nc1N1CCN(c2ccccc2)CC1 is reported as 100% (binding; competition with immobilised ligand; 1 µM).
With N#Cc1ccc(Nc2ccc3[nH]c(=O)[nH]c3c2)c(Cl)c1 the remaining binding was 100% (cell-free assay; competition with immobilised ligand; 1 µM).
With O=C(Nc1c[nH]nc1C(=O)NC1CCNCC1)c1cc(F)cc(F)c1 the remaining binding was 91% (binding; competition with immobilised ligand; 1 µM).
For CCCOc1ccc([C@H]2[C@H](C(=O)O)[C@@H](c3ccc4c(c3)OCO4)CN2CC(=O)Nc2c(CC)cccc2CC)cc1, the remaining binding was 95% (cell-free assay; competition with immobilised ligand; 1 µM).
Nc1ncc2c(n1)-c1c([nH]c3ccc(C#CC4CC4)cc13)CCCC2 has a remaining binding of 77% (binding; competition with immobilised ligand; 1 µM).
C[C@H](c1cccc(C#N)c1)n1cc(Cl)cc(C(N)=O)c1=N gave a remaining binding of 100% (cell-free assay; competition with immobilised ligand; 1 µM).
For CC1CCCN1c1nccc(-c2cnn3ncccc23)n1 (stereo not drawn), the remaining binding was 100% (binding; 1 µM).
CC(=O)N1CCC(c2ccc(C(=O)NC3=NCCN3)cc2C(F)(F)F)CC1 has a remaining binding of 100% (cell-free assay; competition with immobilised ligand; 1 µM).
The remaining binding of C[C@H]1CCN(c2nccc(-c3cnn4ncccc34)n2)C1 is reported as 86% (binding; 1 µM).
O=C(c1ccc(Nc2ncc(Cl)c(-c3cc4ccccc4s3)n2)cc1)N1CCC(N2CCCC2)CC1 gave a remaining binding of 48% (binding; competition with immobilised ligand; 1 µM).
For FC(F)(F)Oc1cccc(-c2cnc3ccc(-c4ccncc4)nn23)c1, the remaining binding was 79% (cell-free assay; competition with immobilised ligand; 5 µM).
For COc1cnc(Nc2cccc(S(N)(=O)=O)c2)nc1N1CCN(c2ccccc2)C(=O)C1, the remaining binding was 99% (binding; competition with immobilised ligand; 1 µM).
With CN(C)c1nccc(-c2cnn3ncccc23)n1 the remaining binding was 78% (binding; 1 µM).
With O=C(NCCCN1CCOCC1)c1ccc(Nc2ncc(Cl)c(-c3ccc(Cl)s3)n2)cc1 the remaining binding was 44% (binding; competition with immobilised ligand; 1 µM).
c1cnn2ncc(-c3ccnc(N4CCC45COC5)n3)c2c1 gave a remaining binding of 74% (binding; 1 µM).
CS(=O)(=O)c1cc(C2(NC(=O)c3cncc4c3cnn4-c3ccc(F)cc3)CC2)ccn1 gave a remaining binding of 81% (cell-free assay; competition with immobilised ligand; 1 µM).
CN(c1nccc(-c2cnn3ncccc23)n1)C1CC1 gave a remaining binding of 100% (binding; 1 µM).
With CC(C)(C)c1ccc(-c2nc(CBr)nn2-c2cccc(O)c2)cc1 the remaining binding was 100% (cell-free assay; competition with immobilised ligand; 10 µM).
With CN(CCCC(F)(F)F)c1nccc(-c2cnn3ncccc23)n1 the remaining binding was 100% (binding; 1 µM).
CCS(=O)(=O)c1cc2cc(C[C@](O)(CC(C)(C)c3ccc(F)cc3C(N)=O)C(F)(F)F)[nH]c2cn1 gave a remaining binding of 100% (cell-free assay; competition with immobilised ligand; 1 µM).
